Test results taken from ChEMBL document CHEMBL4725484, “Oxetanyl Sulfoxide MMS-350 Ameliorates Pulmonary Fibrosis In Vitro, In Vivo, and Ex Vivo” (ACS Med Chem Lett, 2020).
One block for each molecule: values may come before it. Calls of active or inactive are those of the source. The calls are words filed in the database; no cut-off is given here.

Columns and labels:
Primary lung fibroblast [1] = assay: Antifibrotic activity against TGFbeta1-induced fibrosis in human primary lung fibroblasts assessed as decrease in alpha-SMA protein level at 10 to 60 ug/ml measured after 72 hrs by immunoblotting analysis; type: functional, tissue-based; conditions: dose microg/ml 10-60, time 72.0 hrs
Outline: (§1)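 Primary human fibroblasts were exposed for 72 h to vehicle (DMSO), TGFβ1, or TGFβ1 plus compound at the indicated concentrations. Fibrotic factors in cell lysates and conditioned medium were detected by immunoblotting, with GAPDH as internal control.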

Primary lung fibroblast [2] = assay: Antifibrotic activity against TGFbeta1-induced fibrosis in human primary lung fibroblasts assessed as decrease in IGFBP-3 protein level at 10 to 60 ug/ml measured after 72 hrs by immunoblotting analysis; type: functional, tissue-based; conditions: dose microg/ml 10-60, time 72.0 hrs; outline: as §1
Primary lung fibroblast [3] = assay: Antifibrotic activity against TGFbeta1-induced fibrosis in human primary lung fibroblasts assessed as decrease in fibronectin protein level at 10 to 60 ug/ml measured after 72 hrs by immunoblotting analysis; type: functional, tissue-based; conditions: dose microg/ml 10-60, time 72.0 hrs; outline: as §1
Primary lung fibroblast [4] = assay: Antifibrotic activity against TGFbeta1-induced fibrosis in human primary lung fibroblasts assessed as decrease in collagen type-1 protein level at 10 to 60 ug/ml measured after 72 hrs by immunoblotting analysis; type: functional, tissue-based; conditions: dose microg/ml 10-60, time 72.0 hrs; outline: as §1
Primary lung fibroblast [5] = assay: Antifibrotic activity against TGFbeta1-induced fibrosis in human primary lung fibroblasts assessed as decrease in CTGF protein level at 10 to 60 ug/ml measured after 72 hrs by immunoblotting analysis; type: functional, tissue-based; conditions: dose microg/ml 10-60, time 72.0 hrs; outline: as §1
Primary lung fibroblast [6] = assay: Antifibrotic activity against TGFbeta1-induced fibrosis in human primary lung fibroblasts assessed as decrease in COL1A1 expression level at 91 to 500 ug/ml measured after 48 hrs by qRT-PCR analysis; type: functional, tissue-based; conditions: dose microg/ml 500, time 48.0 hrs, in the assay text read “at 500 ug/ml” for “at 91 to 500 ug/ml”
Outline: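 Primary fibroblasts were treated for 48 h with TGFβ1 with or without compound (500 μg/mL). Extracted RNA was used for real-time PCR of COL1A1. N = 4, mean ± SD.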

Zone of skin [7] = assay: Antifibrotic activity against TGFbeta1-induced dermal fibrosis in human skin assessed as reduction in fibronectin expression level stimulated with TGFbeta1 for 24 hrs followed by compound treatment at 500 ug/ml measured after 72 hrs by qRT-PCR analysis; type: functional, tissue-based; conditions: Skin of body, dose 500.0 µg/ml
Outline: (§2)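 Human skin in organ culture was treated with vehicle (1× PBS) or 10 ng/mL TGFβ1, then given 500 μg/mL compound 24 h later. CTGF expression in whole skin was read 24 h after compound addition. COL1A1 and FN expression in whole skin were read 72 h after compound addition.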

Primary lung fibroblast [8] = assay: Antifibrotic activity against TGFbeta1-induced fibrosis in human primary lung fibroblasts assessed as decrease in collagen type-1 protein level at 500 ug/ml measured after 72 hrs by immunoblotting analysis; type: functional, tissue-based; conditions: dose 500.0 µg/ml
Outline: (§3)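 Primary human fibroblasts received vehicle, 10 ng/mL TGFβ1, 500 μg/mL compound, or TGFβ1 plus compound for 72 h. Vehicles were 4 mM HCl/0.1% BSA for TGFβ1 and 1× PBS for compound. Cell lysates and conditioned medium were immunoblotted with GAPDH as internal control. Densitometry is expressed as mean relative change versus vehicle or internal control ± SDEV, N = 3.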

Mus musculus [9] = assay: Antifibrotic activity against bleomycin-induced C57BL/6J mouse lung fibrosis model assessed as reduction in COL1A2 mRNA level at 2%, po via gavage administered as single dose measured within 5 days by qRT-PCR analysis; type: functional, organism-based; conditions: time day <=5
Outline: (§4)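 Mouse groups received PBS, bleomycin, or bleomycin plus 2% compound. Lung histology was assessed 14 days post-treatment. Lung COL1A2 mRNA was measured at 5 days, normalized to GAPDH. Lung hydroxyproline (total collagen) was measured at 14 days. Data are mean ± SD.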

Primary lung fibroblast [10] = assay: Antifibrotic activity against TGFbeta1-induced fibrosis in human primary lung fibroblasts assessed as decrease in fibronectin protein level at 500 ug/ml measured after 72 hrs by immunoblotting analysis; type: functional, tissue-based; conditions: dose 500.0 µg/ml; outline: as §3
Zone of skin [11] = assay: Antifibrotic activity against TGFbeta1-induced dermal fibrosis in human skin assessed as reduction in COL1A1 expression level stimulated with TGFbeta1 for 24 hrs followed by compound treatment at 500 ug/ml measured after 72 hrs by qRT-PCR analysis; type: functional, tissue-based; conditions: Skin of body, dose 500.0 µg/ml; outline: as §2
Primary lung fibroblast [12] = assay: Antifibrotic activity against TGFbeta1-induced fibrosis in human primary lung fibroblasts assessed as decrease in alpha-SMA protein level at 500 ug/ml measured after 72 hrs by immunoblotting analysis; type: functional, tissue-based; conditions: dose 500.0 µg/ml; outline: as §3
Primary lung fibroblast [13] = assay: Antifibrotic activity in human primary lung fibroblasts assessed as decrease in CTGF protein level at 500 ug/ml measured after 72 hrs by immunoblotting analysis; type: functional, tissue-based; conditions: dose 500.0 µg/ml; outline: as §3
Mus musculus [14] = assay: Antifibrotic activity against bleomycin-induced C57BL/6J mouse lung fibrosis model at 2%, po via gavage administered as single dose measured after 14 days by hematoxylin and eosin staining based microscopic analysis; type: functional, organism-based; conditions: time day 14; outline: as §4
Primary lung fibroblast [15] = assay: Antifibrotic activity against TGFbeta1-induced fibrosis in human primary lung fibroblasts assessed as decrease in TGFbeta1-induced fibronectin protein level at 500 ug/ml treated at 30 mins to 6 hrs post TGFbeta1 stimulation by immunoblotting analysis; type: functional, tissue-based; conditions: dose 500.0 µg/ml, time 6.5 hrs
Outline: (§5)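 Therapeutic-timing design in fibroblasts: 500 μg/mL compound was added together with 10 ng/mL TGFβ1 or 30 min to 6 h after TGFβ1. Profibrotic factors were then assessed by immunoblotting.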

Primary lung fibroblast [16] = assay: Antifibrotic activity against TGFbeta1-induced fibrosis in human primary lung fibroblasts assessed as decrease in IGFBP-3 protein level at 500 ug/ml treated at 30 mins to 6 hrs post TGFbeta1 stimulation by immunoblotting analysis; type: functional, tissue-based; conditions: dose 500.0 µg/ml, time 6.5 hrs; outline: as §5
Zone of skin [17] = assay: Antifibrotic activity against TGFbeta1-induced dermal fibrosis in human skin assessed as reduction in CTGF expression level stimulated with TGFbeta1 for 24 hrs followed by compound treatment at 500 ug/ml measured after 24 hrs by QRT-PCR analysis; type: functional, tissue-based; conditions: Skin of body, dose 500.0 µg/ml; outline: as §2
Primary lung fibroblast [18] = assay: Antifibrotic activity in human primary lung fibroblasts assessed as decrease in alpha-SMA protein level at 500 ug/ml measured after 72 hrs by immunoblotting analysis; type: functional, tissue-based; conditions: dose 500.0 µg/ml; outline: as §3
Mus musculus [19] = assay: Antifibrotic activity against bleomycin-induced C57BL/6J mouse lung fibrosis model assessed as reduction in hydroxyproline level in lung at 2%, po via gavage administered as single dose measured on 14 days by hydroxyproline assay; type: functional, organism-based; conditions: time day 14; outline: as §4
Primary lung fibroblast [20] = assay: Antifibrotic activity in human primary lung fibroblasts assessed as decrease in fibronectin protein level at 500 ug/ml measured after 72 hrs by immunoblotting analysis; type: functional, tissue-based; conditions: dose 500.0 µg/ml; outline: as §3
Primary lung fibroblast [21] = assay: Antifibrotic activity in human primary lung fibroblasts assessed as decrease in IGFBP-3 protein level at 500 ug/ml measured after 72 hrs by immunoblotting analysis; type: functional, tissue-based; conditions: dose 500.0 µg/ml; outline: as §3
Primary lung fibroblast [22] = assay: Antifibrotic activity against TGFbeta1-induced fibrosis in human primary lung fibroblasts assessed as decrease in CTGF protein level at 500 ug/ml treated at 30 mins to 6 hrs post TGFbeta1 stimulation by immunoblotting analysis; type: functional, tissue-based; conditions: dose 500.0 µg/ml, time 6.5 hrs; outline: as §5
[23] = Solubility of the compound in water; type: physicochemical; conditions: buffer
[24] = Lipophilicity, log P of the compound; type: physicochemical; conditions: octanol/water
Primary lung fibroblast [25] = assay: Antifibrotic activity against TGFbeta1-induced fibrosis in human primary lung fibroblasts assessed as decrease in CTGF protein level at 500 ug/ml measured after 72 hrs by immunoblotting analysis; type: functional, tissue-based; conditions: dose 500.0 µg/ml; outline: as §3
Primary lung fibroblast [26] = assay: Antifibrotic activity in human primary lung fibroblasts assessed as decrease in collagen type-1 protein level at 500 ug/ml measured after 72 hrs by immunoblotting analysis; type: functional, tissue-based; conditions: dose 500.0 µg/ml; outline: as §3
Primary lung fibroblast [27] = assay: Antifibrotic activity in against TGFbeta1-induced fibrosis in human primary lung fibroblasts assessed as decrease in collagen type-1 protein level at 500 ug/ml treated at 30 mins to 6 hrs post TGFbeta1 stimulation by immunoblotting analysis; type: functional, tissue-based; conditions: dose 500.0 µg/ml, time 6.5 hrs; outline: as §5
[28] = Toxicity in bleomycin-induced C57BL/6J mouse lung fibrosis model assessed as improvement in mouse survival relative to control; conditions: in vivo
Primary lung fibroblast [29] = assay: Antifibrotic activity against TGFbeta1-induced fibrosis in human primary lung fibroblasts assessed as decrease in alpha-SMA protein level at 500 ug/ml treated at 30 mins to 6 hrs post TGFbeta1 stimulation by immunoblotting analysis; type: functional, tissue-based; conditions: dose 500.0 µg/ml, time 6.5 hrs; outline: as §5
Primary lung fibroblast [30] = assay: Antifibrotic activity against TGFbeta1-induced fibrosis in human primary lung fibroblasts assessed as decrease in IGFBP-3 protein level at 500 ug/ml measured after 72 hrs by immunoblotting analysis; type: functional, tissue-based; conditions: dose 500.0 µg/ml; outline: as §3

Structure (SMILES): CC1(C[S+]([O-])c2ccccc2)COC1 (racemic)
- Activity (Primary lung fibroblast [1]): Active
- Activity (Primary lung fibroblast [2]): Active
- Activity (Primary lung fibroblast [3]): Active
- Activity (Primary lung fibroblast [4]): Active
- Activity (Primary lung fibroblast [5]): Active

Structure (SMILES): [O-][S+](CC1(F)COC1)c1cccc(F)c1 (racemic)
- Activity (Primary lung fibroblast [6]): Active

- solubility [23]: Soluble
- logP [24]: -0.7
Structure (SMILES): CC1(C[S+]([O-])CC2(C)COC2)COC1
- Activity (Zone of skin [7]): Active
- Activity (Primary lung fibroblast [8]): Active
- Activity (Mus musculus [9]): Active
- Activity (Primary lung fibroblast [10]): Active
- Activity (Zone of skin [11]): Active
- Activity (Primary lung fibroblast [12]): Active
- Activity (Primary lung fibroblast [13]): Active
- Activity (Mus musculus [14]): Active
- Activity (Primary lung fibroblast [15]): Active
- Activity (Primary lung fibroblast [16]): Active
- Activity (Zone of skin [17]): Active
- Activity (Primary lung fibroblast [18]): Active
- Activity (Mus musculus [19]): Active
- Activity (Primary lung fibroblast [20]): Active
- Activity (Primary lung fibroblast [21]): Active
- Activity (Primary lung fibroblast [22]): Active
- Activity (Primary lung fibroblast [25]): Active
- Activity (Primary lung fibroblast [26]): Active
- Activity (Primary lung fibroblast [27]): Active
- Activity [28]: 87.5%
- Activity (Primary lung fibroblast [29]): Active
- Activity (Primary lung fibroblast [30]): Active
